Assay results published in ChEMBL document CHEMBL1154933, “2-Aminothiadiazole inhibitors of AKT1 as potential cancer therapeutics” (Bioorg Med Chem Lett, 2010).
The source made the active and inactive calls. No cut-off for these calls is given here.

Legend:
[1] = molecular target: T1, RAC-alpha serine/threonine-protein kinase (Homo sapiens, UniProt P31749); assay: Inhibition of AKT1 after 10 mins by [gamma33]ATP assay
[2] = Inhibition of PKA
[3] = molecular target: Cyclin-dependent kinase 2 (Homo sapiens, UniProt P24941); assay: Inhibition of CDK2
[4] = molecular target: T1, RAC-alpha serine/threonine-protein kinase; assay: Inhibition of human AKT1 in human MDA-MB-468 cells assessed as phosphorylation-mediated nuclear translocation of GFP-tagged FKHRL1 by fluorescence microscopy; format: cell-based
Summary of the method: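 MDA-MB-468 cells stably expressing GFP-tagged FKHRL1 were treated with threefold serial dilutions of compound. Nuclear translocation of the fusion protein was scored by fluorescence microscopy. Mean ± SD where n ≥ 3, some values from a single run.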

[5] = Clearance in Sprague-Dawley rat at 2 mg/kg, iv; format: ADME, organism-based; parameters: dose 2 mg/kg, route intravenous; details: in vivo
Summary of the method: (§1)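 Male Sprague-Dawley rats, n = 3, given a single iv dose in 100% DMSO, at 1 mg/kg or 2 mg/kg depending on compound. Clearance, half-life and steady-state volume of distribution were taken from plasma exposure after the iv dose.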

[6] = Cytotoxicity against human U87MG cells after 3 days by alamar blue staining; format: functional, cell-based, U-87MG ATCC; details: U-87 MG, 72 h
Summary of the method: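 U-87 glioblastoma cells seeded at 6000 cells/well and exposed to compound over a concentration series for 3 days. Viability read by alamarBlue staining, run in triplicate, and EC50 derived.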

[7] = Oral bioavailability in Sprague-Dawley rat at 10 mg/kg; format: ADME, organism-based; details: in vivo
Summary of the method: (§2)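 Male Sprague-Dawley rats, n = 3, dosed orally at 10 mg/kg in 25% PEG 400/[…]. Cmax was taken from the oral exposure. Bioavailability was derived against the separate iv arm, which was 2 mg/kg in 100% DMSO.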

[8] = molecular target: T1, RAC-alpha serine/threonine-protein kinase; assay: Inhibition of human AKT1 in human U87MG cells assessed as PRAS40 phosphorylation after 1 hr by ELISA; format: cell-based, U-87MG ATCC
Summary of the method: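 U87MG cells in 5% FBS medium were incubated with threefold serial dilutions of inhibitor for 1 h at 37 °C, then lysed. Phospho-PRAS40 (Thr246) was quantified by ELISA and normalized to total PRAS40. Mean ± SD where n ≥ 3.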

[9] = Volume of distribution at steady state in Sprague-Dawley rat at 2 mg/kg, iv; format: ADME, organism-based; parameters: dose 2 mg/kg, route intravenous; details: in vivo, read-out: Vdss; summary of the method: as §1
[10] = system: Mus musculus; assay: Inhibition of HGF-stimulated AKT signaling pathway in BALB/c mouse liver assessed as reduction in phosphorylated FKHRL1 level at 30 mg/kg, ip dosed up to 6 hrs before HGF challenge and measured after 5 mins by Western blot analysis; format: functional, organism-based; parameters: dose 30 mg/kg
[11] = molecular target: T2, Serine/threonine-protein kinase Sgk1 (Homo sapiens, UniProt O00141); assay: Inhibition of SGK1
T2 sequence (O00141 whole entry): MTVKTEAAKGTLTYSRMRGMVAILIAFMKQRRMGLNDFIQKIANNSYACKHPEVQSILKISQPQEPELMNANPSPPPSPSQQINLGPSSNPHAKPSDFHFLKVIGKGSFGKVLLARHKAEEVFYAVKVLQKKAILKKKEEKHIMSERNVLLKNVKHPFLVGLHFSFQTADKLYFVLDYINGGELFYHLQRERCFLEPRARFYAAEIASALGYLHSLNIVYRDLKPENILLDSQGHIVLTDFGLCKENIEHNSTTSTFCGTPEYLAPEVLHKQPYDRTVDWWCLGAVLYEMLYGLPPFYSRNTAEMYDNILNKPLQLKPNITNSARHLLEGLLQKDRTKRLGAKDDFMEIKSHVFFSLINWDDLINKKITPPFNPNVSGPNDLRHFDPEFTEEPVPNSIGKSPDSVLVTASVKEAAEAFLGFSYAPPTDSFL

[12] = Selectivity ratio of IC50 for CDK2 to IC50 for AKT1
[13] = system: Mus musculus; assay: Inhibition of HGF-stimulated AKT signaling pathway in BALB/c mouse liver assessed as reduction in phosphorylated FKHRL1 level ip dosed 1 hr before HGF challenge and measured after 5 mins by Western blot analysis; format: functional, organism-based
[14] = Cmax in Sprague-Dawley rat at 10 mg/kg, po; format: ADME, organism-based; parameters: dose 10 mg/kg, route oral; details: in vivo; summary of the method: as §2
[15] = Half life in Sprague-Dawley rat at 2 mg/kg, iv; format: ADME, organism-based; parameters: dose 2 mg/kg, route intravenous; details: in vivo; summary of the method: as §1
[16] = Half life in Sprague-Dawley rat at 1 mg/kg, iv; format: ADME, organism-based; parameters: dose 1 mg/kg, route intravenous; details: in vivo; summary of the method: as §1
[17] = Volume of distribution at steady state in Sprague-Dawley rat at 1 mg/kg, iv; format: ADME, organism-based; parameters: dose 1 mg/kg, route intravenous; details: in vivo, read-out: Vdss; summary of the method: as §1
[18] = Clearance in Sprague-Dawley rat at 1 mg/kg, iv; format: ADME, organism-based; parameters: dose 1 mg/kg, route intravenous; details: in vivo; summary of the method: as §1

T1 sequence (P31749 whole entry): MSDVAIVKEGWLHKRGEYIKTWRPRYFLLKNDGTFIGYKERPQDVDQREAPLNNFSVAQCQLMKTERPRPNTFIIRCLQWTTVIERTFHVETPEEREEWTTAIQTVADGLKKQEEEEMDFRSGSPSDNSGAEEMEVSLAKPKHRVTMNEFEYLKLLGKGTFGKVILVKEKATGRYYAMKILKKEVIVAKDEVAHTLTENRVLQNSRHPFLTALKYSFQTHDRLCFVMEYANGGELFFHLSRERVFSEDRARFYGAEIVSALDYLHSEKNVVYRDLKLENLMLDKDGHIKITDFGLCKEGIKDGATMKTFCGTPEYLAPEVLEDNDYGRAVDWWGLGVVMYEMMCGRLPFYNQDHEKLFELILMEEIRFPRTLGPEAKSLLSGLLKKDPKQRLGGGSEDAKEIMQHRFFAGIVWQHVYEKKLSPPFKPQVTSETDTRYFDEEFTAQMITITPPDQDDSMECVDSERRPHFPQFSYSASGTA

SMILES	IC50 [1] [nM]	IC50 [2] [nM]	IC50 [3] [nM]	further results
CCc1n[nH]c2ccc(-c3nnc(NC[C@@H](N)Cc4ccccc4)s3)cc12	370	–	–	–
Cc1n[nH]c2ccc(-c3nnc(NC[C@@H](N)Cc4ccc(F)c(F)c4)s3)cc12	14	27	19	–
N[C@H](CNc1nnc(-c2ccc3[nH]nc(C4CC4)c3c2)s1)Cc1ccc(C(F)(F)F)cc1	181	237	135	–
N[C@H](CNc1nnc(-c2ccc3[nH]ncc3c2)s1)Cc1ccc(F)cc1	368	373	74	–
N[C@H](CNc1nnc(-c2ccc3cnccc3c2)s1)Cc1ccc(C(F)(F)F)cc1	3	8	53	IC50 [4]: 695 nM; clearance [5]: 25 mL/min/kg; EC50 [6]: 380 nM; bioavailability [7]: 20%; IC50 [8]: 247 nM; Vd [9]: 3.8 L/kg; inhibition [10]: Active; IC50 [11]: 2200 nM; Ratio IC50 [12]: 20; inhibition [13]: Dose-dependent effect; Cmax [14]: 430 ng/mL; half-life [15]: 3.8 h
Cc1n[nH]c2ccc(-c3nnc(NC[C@@H](N)Cc4cccc(F)c4)s3)cc12	38	230	–	–
N[C@H](CNc1nnc(-c2ccc3[nH]ncc3c2)s1)Cc1cccc(C(F)(F)F)c1	25	117	–	–
Cc1n[nH]c2ccc(-c3nnc(NC[C@@H](N)Cc4ccccc4)s3)cc12	76	54	72	–
Cc1cc2cc(-c3nnc(NC[C@@H](N)Cc4ccc(C(F)(F)F)cc4)s3)ccc2cn1	280	274	607	–
Cc1n[nH]c2ccc(-c3nnc(NC[C@@H](N)Cc4cccc(Cl)c4)s3)cc12	19	15	17	–
Cc1n[nH]c2ccc(-c3nnc(NC[C@@H](N)Cc4cccc(C(F)(F)F)c4)s3)cc12	6.1	6.5	35	–
Cc1n[nH]c2ccc(-c3nnc(NC[C@@H](N)Cc4ccccc4F)s3)cc12	198	215	104	–
Cc1n[nH]c2ccc(-c3nnc(NC[C@H](N)Cc4ccccc4)s3)cc12	> 2200	–	–	–
N[C@H](CNc1nnc(-c2ccc3[nH]ncc3c2)s1)Cc1ccc(Cl)cc1Cl	40	158	323	Ratio IC50 [12]: 8
Cc1n[nH]c2ccc(-c3nnc(NC[C@@H](N)Cc4ccc(C(F)(F)F)cc4)s3)cc12	5.5	13	17	IC50 [4]: 333 nM; half-life [16]: 4.1 h; IC50 [8]: 357 nM; Vd [17]: 13.7 L/kg; clearance [18]: 46.7 mL/min/kg
N[C@H](CNc1nnc(-c2ccc3[nH]ncc3c2)s1)Cc1ccc(Cl)cc1	24	157	41	–
N[C@H](CNc1nnc(-c2ccc3[nH]nc(-c4ccccc4)c3c2)s1)Cc1cccc(C(F)(F)F)c1	413	368	79	–
N[C@H](CNc1nnc(-c2ccc3[nH]ncc3c2)s1)Cc1ccc(C(F)(F)F)cc1	6	108	24	IC50 [4]: 154 nM; half-life [16]: 2.5 h; IC50 [8]: 444 nM; Ratio IC50 [12]: 4; Vd [17]: 13.3 L/kg; clearance [18]: 81.7 mL/min/kg
Cc1n[nH]c2ccc(-c3nnc(NC[C@@H](N)Cc4ccccc4Cl)s3)cc12	47	106	57	–
Cc1n[nH]c2ccc(-c3nnc(NC[C@@H](N)Cc4ccccc4C(F)(F)F)s3)cc12	491	247	198	–
Cc1n[nH]c2ccc(-c3nnc(NC[C@@H](N)Cc4ccc(Cl)cc4Cl)s3)cc12	18	43	70	–
Cc1n[nH]c2ccc(-c3nnc(NC[C@@H](N)Cc4ccc(Cl)cc4)s3)cc12	8.9	11	72	–
